Screening results from PubChem.
BB579 growth dn: chemicals that inhibit yeast BB579 growth in restrictive medium (lifespan-shortening candidates); S. cerevisiae BB579 growth, OD615, 48 h; inhibition, % at 10 µM; 140,000 tested, 0.51% active;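 active means inhibition above a set limit, 3 SD over the mean compound inhibition, cut at about 44% in these data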
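Detection: OD615 turbidity measurement; Material: Saccharomyces cerevisiae DeaD strain BB579, replicative lifespan model yeast; Timing: 48 h exposure, 30 °C; Doses: single 10 µM dose; Medium: CSMM-D restrictive synthetic medium containing dextrose (glucose); Controls: amphotericin B at 10 µg/mL as positive control.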
Ins promoter up: MIN6 insulin promoter up-regulation; MIN6 insulin promoter-GFP reporter, high-content imaging; hits give high values; z-score at 5 µM; 190,000 tested, 0.3% active; AID 1625;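 active means z-score above 3 at 5 µM with at least 500 cells counted in the well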
Insulin prom inh: TRM-6 insulin promoter activity inhibition. TRM-6 cells, insulin promoter-eGFP reporter, imaging; reporter expression induced with tamoxifen. inhibition, % at 2 µM. 130,000 tested, 0.9% active;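 active means inhibition above the mean plus 3 SD, with well images judged a real hit on visual review, cut at about 60% in these data, passing the limit was not always enough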
RAM inhibit: blocks the yeast RAM network | S. cerevisiae dse1pr::URA3 reporter, 5-FOA growth OD615, 2 d; analog-sensitive cbk1-as2 kinase mutant strain | inhibition, % at 50 µM | 190,000 tested, 1.8% active | AID 868;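 active means inhibition above a set limit, 3 SD over mean compound inhibition, cut at about 8.4% in these data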;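 further: 0% = DMSO-only wells with no growth and 100% = 10 µM 1-NA-PP1 full growth; inhibition rescues growth on 5-FOA so higher OD means more RAM inhibition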
Yeast life ext: yeast lifespan extension; S. cerevisiae growth with nicotinamide, OD615; deaD strain in restrictive glucose medium; inhibition of the nicotinamide effect, % at 10 µM; 130,000 tested, 0.68% active;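 active means inhibition above a set limit, placed 3 SD over the median of all compounds, cut at about 26% in these data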;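 further: 0% = nicotinamide-treated wells and 100% = cells grown without nicotinamide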
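Assay system: engineered S. cerevisiae DeaD replicative-lifespan strain, galactose-grown log-phase cells; Buffer or medium: CSMM-D glucose medium, restrictive; Probe or stimulus: nicotinamide 1.5 mM; Compound: single dose 10 µM compound, 0.25% DMSO; Schedule: 4 h preincubation then 48 h treatment at 30 °C; Technique: OD615 measurement.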
RAM 5-FOA: restores 5-FOA growth of efflux-deficient yeast; shares compounds with RAM inhibit; S. cerevisiae efflux-deficient reporter strain, 5-FOA growth OD615, 2 days; max inhibition, %; 1,200 tested, under 10 active; call rule not given here;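 further: plate controls were vehicle for no effect and reference inhibitor for full effect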
An asterisk follows results filed as active. The list is not random: actives were taken first. Their share in the collection is about 3.1%.

How did COc1cc(/C=C2\SC(=S)N(CCC(=O)Nc3ccccc3)C2=O)cc(OC)c1OC do in these assays?
Ins promoter up: 0.33; RAM inhibit: 4.9

Results for CCCCNS(=O)(=O)c1ccc(NC(=O)C(Sc2ccccc2)c2ccccc2)cc1 (configuration not stated) ?
BB579 growth dn: -19.0; Ins promoter up: -0.21; Insulin prom inh: -11.1; RAM inhibit: 13.5*; Yeast life ext: 3.1; RAM 5-FOA: 1.3

How did COc1ccc2c(c1)C(=NN)c1cc(OC)ccc1-2 do in these assays?
BB579 growth dn: -25.6; Ins promoter up: -0.51; Insulin prom inh: -54.3; RAM inhibit: 1.9; Yeast life ext: -27.9

What do the screens show for `COc1ccc(C(=O)OCC(=O)c2ccc(C3CCCCC3)cc2)cc1`?
BB579 growth dn: -25.4; Ins promoter up: 0.01; Insulin prom inh: 47.8; RAM inhibit: 11.4*; Yeast life ext: 1.0; RAM 5-FOA: 11.2

What do the screens show for `O=C(/C=C/c1ccccc1)N1CCN(c2cccc(Cl)n2)CC1`?
BB579 growth dn: -36.5; Insulin prom inh: -14.0; RAM inhibit: 11.8*; Yeast life ext: -6.5; RAM 5-FOA: 4.2

Results for O=C(Nc1nc2ccccc2n1CCN1CCOCC1)c1cn(-c2ccccc2)nc1-c1ccccc1 ?
BB579 growth dn: -61.0; Ins promoter up: -0.23; RAM inhibit: 18.3*; Yeast life ext: 173.3*; RAM 5-FOA: 2.5

Results for O=C(OCC(=O)N1CCN(C(=O)c2ccco2)CC1)c1cc(-c2ccco2)nc2ccccc12 ?
BB579 growth dn: -65.4; Ins promoter up: 0.61; Insulin prom inh: 31.4; RAM inhibit: 7.4; Yeast life ext: -18.9

How did CC1(C)CC(NC(=O)Cc2ccccc2[N+](=O)[O-])CC(C)(C)N1 do in these assays?
BB579 growth dn: -43.1; Ins promoter up: 0.22; Insulin prom inh: -32.3; RAM inhibit: 1.3; Yeast life ext: 0.1

What do the screens show for `Cc1cc(Br)c(OCc2ccc(C(=O)N/N=C3\CC4CC=CC34)cc2)c(Br)c1` (configuration not stated)?
BB579 growth dn: -18.1; Insulin prom inh: 33.3; RAM inhibit: 0.3; Yeast life ext: -7.2

What do the screens show for `COC(=O)c1sccc1-c1ccc(/C=N/OCc2c(Cl)cccc2Cl)o1`?
BB579 growth dn: -36.9; Insulin prom inh: 19.5; RAM inhibit: 17.7*; Yeast life ext: -0.8; RAM 5-FOA: 3.4

What do the screens show for `Cc1cc(C)c2c(n1)sc1c(N3CCOCC3)ncnc12`?
Insulin prom inh: -39.7

Results for CCOC(=O)c1cnc(SC)nc1Nc1cccc(F)c1 ?
BB579 growth dn: -19.6; Ins promoter up: 0.09; Insulin prom inh: 53.9; RAM inhibit: 15.6*; Yeast life ext: -9.8; RAM 5-FOA: 2.2

How did CC(C)[C@H](NC(=O)c1ccco1)C(=O)NC12CC3CC(CC(C3)C1)C2 do in these assays?
Ins promoter up: -0.29; RAM inhibit: 0.4

Results for O=C(/C=C/c1ccc(-c2ccccc2)o1)c1ccccc1 ?
BB579 growth dn: -15.9; Ins promoter up: 1.01; Insulin prom inh: -16.7; RAM inhibit: 11.4*; Yeast life ext: 7.1; RAM 5-FOA: 7.0

How did CCCC[C@@H]1C[C@H]1[C@@H](NC(=O)c1ccccc1)c1ccccc1C(F)(F)F do in these assays?
BB579 growth dn: -36.7; Ins promoter up: -0.97; Insulin prom inh: 19.1; RAM inhibit: 22.1*; Yeast life ext: 2.4; RAM 5-FOA: 2.9

What do the screens show for `COCCNC(=S)N(CCc1c(C)[nH]c2ccc(F)cc12)Cc1cccs1`?
Ins promoter up: -0.87; Insulin prom inh: -89.2; RAM inhibit: 12.4*; RAM 5-FOA: 1.3

What do the screens show for `CCOC(=O)/C(=N/Nc1ccc(C)cc1)S(=O)(=O)c1ccc(Cl)cc1`?
BB579 growth dn: -13.5; Ins promoter up: 1.31; Insulin prom inh: -191.3; RAM inhibit: 12.3*; Yeast life ext: -2.9; RAM 5-FOA: 1.3

Results for Cc1ccccc1NS(=O)(=O)c1cc(C(=O)NCCSC2CCCCC2)ccc1C ?
BB579 growth dn: -26.4; Ins promoter up: -1.67; RAM inhibit: 12.8*; Yeast life ext: -16.3; RAM 5-FOA: 3.1

Results for O=C(CN(C(=O)CSc1nnc(COc2ccccc2)o1)c1ccc(F)cc1)NC1CCCC1 ?
BB579 growth dn: -36.9; Ins promoter up: -0.26; RAM inhibit: 15.4*; Yeast life ext: 5.5; RAM 5-FOA: 1.9

How did O=C(CNC(=O)c1ccc(Br)cc1)OCc1cc([N+](=O)[O-])cc2c1OCOC2 do in these assays?
Ins promoter up: -1.07; RAM inhibit: 5.2

What do the screens show for `CC1=C(C(=O)OCc2ccccc2)C(c2ccc(C(C)(C)C)cc2)NC(=O)N1CCCCCC(=O)O` (configuration not stated)?
BB579 growth dn: -45.2; Ins promoter up: 0.59; Insulin prom inh: 38.1; RAM inhibit: 17.8*; Yeast life ext: 6.0; RAM 5-FOA: 6.2

Results for O=C(COC(=O)CNS(=O)(=O)c1ccc2ccccc2c1)Nc1ccccc1Sc1ccccc1 ?
BB579 growth dn: -30.6; Ins promoter up: 1; Insulin prom inh: 10.0; RAM inhibit: 22.6*; Yeast life ext: -0.4; RAM 5-FOA: 4.0

What do the screens show for `CCCCCCn1c(=O)c(C(=O)N/N=C/c2cccc(F)c2)c(O)c2ccccc21`?
Ins promoter up: 1.31; Insulin prom inh: -35.7; RAM inhibit: 16.3*; RAM 5-FOA: 5.4

What do the screens show for `Cc1ccc(NC(=O)CCC(=O)N/N=C/C=C/c2ccccc2)cc1`?
BB579 growth dn: -35.0; Insulin prom inh: -68.8; RAM inhibit: 0.8; Yeast life ext: 0.2

What do the screens show for `O=[N+]([O-])c1cccc(P(=O)(O)c2cccc([N+](=O)[O-])c2)c1`?
Ins promoter up: -0.17

Results for C/C(=N\N=C1\NC(=O)CC(C(=O)O)S1)c1cccs1 (configuration not stated) ?
BB579 growth dn: -10.2; Insulin prom inh: 0.0; RAM inhibit: -0.4; Yeast life ext: -1.8

Results for O=C(COc1ccccc1-c1ccccc1)NN=C1CCCC1 ?
Ins promoter up: 0.07; RAM inhibit: 2.1

Results for COc1ccccc1OC(=O)CCN1c2ccccc2Sc2ccccc21 ?
BB579 growth dn: -22.7; Insulin prom inh: 54.5; RAM inhibit: 14.2*; Yeast life ext: 1.2; RAM 5-FOA: 5.7

How did CCOC(=O)c1sc(-c2ccc(OC)cc2)cc1NC(C)=O do in these assays?
BB579 growth dn: -1.4; Ins promoter up: 1.12; Insulin prom inh: 0.0; RAM inhibit: 18.4*; Yeast life ext: -4.4; RAM 5-FOA: 1.1
